Data published in ChEMBL document CHEMBL4689842, “EUbOPEN Chemogenomics Library wave 1” (2021).
Where “and” joins values, the source holds several entries; their conditions need not be identical. Equal entries are not always repeated.

Tested on: Fibroblast
Experiment: Multiplex assay against human fibroblast
Format: toxicity, cell-based
Procedure, shortened: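 Four dyes were applied at seeding to live cells: Hoechst33342, BioTracker Green Microtubule Cytoskeleton Dye, MitoTracker Red and Annexin V Alexa Fluor 680. Imaging after compound addition used a CQ1 microscope at 37°C and 5% CO2. CellPathfinder machine-learning gating then sorted cells into Hoechst high-intensity objects or normal cells, normal cells into healthy, pyknosed or fragmented nuclei, and pyknosed cells into mitotic or apoptotic, with tubulin, mitochondrial-mass and membrane-permeability phenotypes given as per cents of healthy-nucleus cells.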

[1] = 12 h, 1 µM, compound concentration 1 uM, replicate 1
[2] = 12 h, 1 µM, compound concentration 1 uM, replicate 2
[3] = 12 h, 10 µM, compound concentration 10 uM, replicate 1
[4] = 12 h, 10 µM, compound concentration 10 uM, replicate 2
[5] = 24 h, 1 µM, compound concentration 1 uM, replicate 1
[6] = 24 h, 1 µM, compound concentration 1 uM, replicate 2
[7] = 24 h, 10 µM, compound concentration 10 uM, replicate 1
[8] = 24 h, 10 µM, compound concentration 10 uM, replicate 2
[9] = 48 h, 1 µM, compound concentration 1 uM, replicate 1
[10] = 48 h, 1 µM, compound concentration 1 uM, replicate 2
[11] = 48 h, 10 µM, compound concentration 10 uM, replicate 1
[12] = 48 h, 10 µM, compound concentration 10 uM, replicate 2

C[C@@H](NCCCc1cccc(C(F)(F)F)c1)c1cccc2ccccc12.Cl [CINACALCET HYDROCHLORIDE]
Population Apoptotic (%) [1]: 59%
Population Fragmented Nuclei (%) [1]: 22%
Population Healthy Nuclei (%) [1]: 46%
Population Hoechst High Intensity Objects (%) [1]: 16%
Population Membrane Permeable-Phenotype (%) [1]: 12%
Population Mitochondria Different-Phenotype (%) [1]: 14%
Population Mitotic Cells (%) [1]: 40%
Population Normal (%) [1]: 84%
Population Pyknosed Nuclei (%) [1]: 30%
Population Tubulin-Different-Phenotype (%) [1]: 57%
Total Cell Count [1]: 125
Population Apoptotic (%) [2]: 33%
Population Fragmented Nuclei (%) [2]: 10%
Population Healthy Nuclei (%) [2]: 76%
Population Hoechst High Intensity Objects (%) [2]: 9%
Population Membrane Permeable-Phenotype (%) [2]: 11%
Population Mitochondria Different-Phenotype (%) [2]: 22%
Population Mitotic Cells (%) [2]: 66%
Population Normal (%) [2]: 90%
Population Pyknosed Nuclei (%) [2]: 12%
Population Tubulin-Different-Phenotype (%) [2]: 36%
Total Cell Count [2]: 52
Population Apoptotic (%) [3]: 57%
Population Fragmented Nuclei (%) [3]: 33%
Population Healthy Nuclei (%) [3]: 35%
Population Hoechst High Intensity Objects (%) [3]: 11%
Population Membrane Permeable-Phenotype (%) [3]: 4%
Population Mitochondria Different-Phenotype (%) [3]: 73%
Population Mitotic Cells (%) [3]: 42%
Population Normal (%) [3]: 88%
Population Pyknosed Nuclei (%) [3]: 30%
Total Cell Count [3]: 155
Population Apoptotic (%) [4]: 88%
Population Fragmented Nuclei (%) [4]: 20%
Population Healthy Nuclei (%) [4]: 23%
Population Hoechst High Intensity Objects (%) [4]: 7%
Population Membrane Permeable-Phenotype (%) [4]: 33%
Population Mitochondria Different-Phenotype (%) [4]: 93%
Population Mitotic Cells (%) [4]: 11%
Population Normal (%) [4]: 92%
Population Pyknosed Nuclei (%) [4]: 55%
Population Tubulin-Different-Phenotype (%) [4]: 93%
Total Cell Count [4]: 68
Population Apoptotic (%) [5]: 38%
Population Fragmented Nuclei (%) [5]: 25%
Population Healthy Nuclei (%) [5]: 50%
Population Hoechst High Intensity Objects (%) [5]: 15%
Population Membrane Permeable-Phenotype (%) [5]: 16%
Population Mitochondria Different-Phenotype (%) [5]: 12%
Population Mitotic Cells (%) [5]: 61%
Population Normal (%) [5]: 84%
Population Pyknosed Nuclei (%) [5]: 24%
Population Tubulin-Different-Phenotype (%) [5]: 65%
Total Cell Count [5]: 128
Population Apoptotic (%) [6]: 36%
Population Fragmented Nuclei (%) [6]: 8%
Population Healthy Nuclei (%) [6]: 69%
Population Hoechst High Intensity Objects (%) [6]: 7%
Population Membrane Permeable-Phenotype (%) [6]: 5%
Population Mitochondria Different-Phenotype (%) [6]: 26%
Population Mitotic Cells (%) [6]: 63%
Population Normal (%) [6]: 92%
Population Pyknosed Nuclei (%) [6]: 22%
Population Tubulin-Different-Phenotype (%) [6]: 17%
Total Cell Count [6]: 53
Population Apoptotic (%) [7]: 65%
Population Fragmented Nuclei (%) [7]: 35%
Population Healthy Nuclei (%) [7]: 35%
Population Hoechst High Intensity Objects (%) [7]: 11%
Population Membrane Permeable-Phenotype (%) [7]: 10%
Population Mitochondria Different-Phenotype (%) [7]: 71%
Population Mitotic Cells (%) [7]: 34%
Population Normal (%) [7]: 88%
Population Pyknosed Nuclei (%) [7]: 28%
Population Tubulin-Different-Phenotype (%) [7]: 89%
Total Cell Count [7]: 208
Population Apoptotic (%) [8]: 92%
Population Fragmented Nuclei (%) [8]: 15%
Population Healthy Nuclei (%) [8]: 32%
Population Hoechst High Intensity Objects (%) [8]: 24%
Population Membrane Permeable-Phenotype (%) [8]: 52%
Population Mitochondria Different-Phenotype (%) [8]: 88%
Population Mitotic Cells (%) [8]: 7%
Population Normal (%) [8]: 75%
Population Pyknosed Nuclei (%) [8]: 51%
Population Tubulin-Different-Phenotype (%) [8]: 82%
Total Cell Count [8]: 69
Population Apoptotic (%) [9]: 46%
Population Fragmented Nuclei (%) [9]: 33%
Population Healthy Nuclei (%) [9]: 52%
Population Hoechst High Intensity Objects (%) [9]: 19%
Population Membrane Permeable-Phenotype (%) [9]: 16%
Population Mitochondria Different-Phenotype (%) [9]: 5%
Population Mitotic Cells (%) [9]: 53%
Population Normal (%) [9]: 80%
Population Pyknosed Nuclei (%) [9]: 14%
Population Tubulin-Different-Phenotype (%) [9]: 40%
Total Cell Count [9]: 130
Population Apoptotic (%) [10]: 66%
Population Fragmented Nuclei (%) [10]: 50%
Population Healthy Nuclei (%) [10]: 47%
Population Hoechst High Intensity Objects (%) [10]: 10%
Population Membrane Permeable-Phenotype (%) [10]: 15%
Population Mitochondria Different-Phenotype (%) [10]: 4%
Population Mitotic Cells (%) [10]: 33%
Population Normal (%) [10]: 89%
Population Pyknosed Nuclei (%) [10]: 1%
Population Tubulin-Different-Phenotype (%) [10]: 58%
Total Cell Count [10]: 169
Population Apoptotic (%) [11]: 90%
Population Fragmented Nuclei (%) [11]: 42%
Population Healthy Nuclei (%) [11]: 36%
Population Hoechst High Intensity Objects (%) [11]: 13%
Population Membrane Permeable-Phenotype (%) [11]: 5%
Population Mitochondria Different-Phenotype (%) [11]: 68%
Population Mitotic Cells (%) [11]: 10%
Population Normal (%) [11]: 86%
Population Pyknosed Nuclei (%) [11]: 20%
Population Tubulin-Different-Phenotype (%) [11]: 80%
Total Cell Count [11]: 226
Population Apoptotic (%) [12]: 92%
Population Fragmented Nuclei (%) [12]: 35%
Population Healthy Nuclei (%) [12]: 8%
Population Hoechst High Intensity Objects (%) [12]: 23%
Population Membrane Permeable-Phenotype (%) [12]: 25%
Population Mitochondria Different-Phenotype (%) [12]: 25%
Population Mitotic Cells (%) [12]: 7%
Population Normal (%) [12]: 76%
Population Pyknosed Nuclei (%) [12]: 55%
Population Tubulin-Different-Phenotype (%) [12]: 50%
Total Cell Count [12]: 121

CC(C)C(=O)Nc1n[nH]c2cc(-c3cccc(NS(=O)(=O)C4CC4)c3)ccc12
Population Apoptotic (%) [1]: 85% and 80%
Population Fragmented Nuclei (%) [1]: 36% and 25%
Population Healthy Nuclei (%) [1]: 36% and 58%
Population Hoechst High Intensity Objects (%) [1]: 13% and 11%
Population Membrane Permeable-Phenotype (%) [1]: 8% and 7%
Population Mitochondria Different-Phenotype (%) [1]: 0% and 6%
Population Mitotic Cells (%) [1]: 14% and 20%
Population Normal (%) [1]: 86% and 88%
Population Pyknosed Nuclei (%) [1]: 26%
Population Tubulin-Different-Phenotype (%) [1]: 6% and 2%
Total Cell Count [1]: 151 and 184
Population Apoptotic (%) [2]: 100% and 50%
Population Fragmented Nuclei (%) [2]: 56% and 43%
Population Healthy Nuclei (%) [2]: 38% and 40%
Population Hoechst High Intensity Objects (%) [2]: 34% and 18%
Population Normal (%) [2]: 65% and 81%
Population Pyknosed Nuclei (%) [2]: 6% and 15%
Population Tubulin-Different-Phenotype (%) [2]: 15% and 30%
Total Cell Count [2]: 76 and 79
Population Apoptotic (%) [5]: 65% and 60%
Population Fragmented Nuclei (%) [5]: 40% and 28%
Population Healthy Nuclei (%) [5]: 42% and 54%
Population Hoechst High Intensity Objects (%) [5]: 8% and 9%
Population Membrane Permeable-Phenotype (%) [5]: 17% and 7%
Population Mitochondria Different-Phenotype (%) [5]: 1% and 2%
Population Mitotic Cells (%) [5]: 34% and 39%
Population Normal (%) [5]: 91% and 90%
Population Pyknosed Nuclei (%) [5]: 17%
Population Tubulin-Different-Phenotype (%) [5]: 8% and 4%
Total Cell Count [5]: 144 and 207
Population Apoptotic (%) [6]: 42% and 33%
Population Fragmented Nuclei (%) [6]: 47% and 51%
Population Healthy Nuclei (%) [6]: 41% and 36%
Population Hoechst High Intensity Objects (%) [6]: 23% and 22%
Population Membrane Permeable-Phenotype (%) [6]: 15% and 11%
Population Mitochondria Different-Phenotype (%) [6]: 15% and 0%
Population Mitotic Cells (%) [6]: 57% and 66%
Population Normal (%) [6]: 76% and 77%
Population Pyknosed Nuclei (%) [6]: 11% and 12%
Population Tubulin-Different-Phenotype (%) [6]: 11% and 22%
Total Cell Count [6]: 82 and 63
